Source: ChEMBL document CHEMBL1123883, “Structure-activity relationships in the 2-arylcarbapenem series: synthesis of 1-methyl-2-arylcarbapenems” (1987)
≈ marks a conversion by molar mass, not a printed value.

Assays:
[1] = test system: Serratia; test: Antibiotic activity was determined against Serratia species (2); assay type: functional
Outline: (§1)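 Inhibitory concentrations against the strains of each species were expressed as a ratio to the inhibitory concentration of thienamycin, the reference carbapenem, in the same strains.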

[2] = test system: Enterobacter; test: Antibiotic activity was determined against Enterobacter species (6); assay type: functional; outline: as §1
[3] = test system: Proteus; test: Antibiotic activity was determined against Proteus species (5); assay type: functional, Proteus sp.; outline: as §1
[4] = test system: Enterococcus; test: Antibiotic activity was determined against Enterococcus (3); assay type: functional; outline: as §1
[5] = test system: Staphylococcus aureus; test: Antibiotic activity was determined against Staphylococcus aureus (5); assay type: functional; outline: as §1
[6] = test system: Escherichia coli; test: Antibiotic activity was determined against Escherichia coli(5); assay type: functional; outline: as §1
[7] = target: T1, Dipeptidase 1 (Homo sapiens) (UniProt P16444); test: Susceptibility to mammalian dehydropeptidase DHP-1 relative to thienamycin
T1 sequence (whole entry): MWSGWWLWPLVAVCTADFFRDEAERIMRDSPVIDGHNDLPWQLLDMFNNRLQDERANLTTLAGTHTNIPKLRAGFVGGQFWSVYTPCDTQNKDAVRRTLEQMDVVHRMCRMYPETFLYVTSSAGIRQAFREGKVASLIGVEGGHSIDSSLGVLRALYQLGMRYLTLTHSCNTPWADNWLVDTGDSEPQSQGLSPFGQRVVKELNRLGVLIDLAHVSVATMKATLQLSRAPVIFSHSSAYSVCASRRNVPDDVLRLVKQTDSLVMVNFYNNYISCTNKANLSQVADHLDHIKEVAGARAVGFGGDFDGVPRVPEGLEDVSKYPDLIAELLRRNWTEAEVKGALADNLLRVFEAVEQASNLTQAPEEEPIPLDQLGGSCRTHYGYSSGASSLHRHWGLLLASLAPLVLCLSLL

[8] = test system: Pseudomonas aeruginosa; test: Antibiotic activity was determined against Pseudomonas aeruginosa (5); assay type: functional; outline: as §1
[9] = test system: Klebsiella sp.; test: Antibiotic activity was determined against Klebsiella species (5); assay type: functional; outline: as §1

Structure (SMILES) | MIC [1] [mg/L] | MIC [2] [mg/L] | MIC [3] [mg/L] | MIC [4] [mg/L] | MIC [5] [mg/L] | MIC [6] [mg/L] | Relative susceptibility [7] | MIC [8] [mg/L] | MIC [9] [mg/L]
C[C@@H](O)[C@H]1C(=O)N2C(C(=O)[O-])=C(c3cccnc3)[C@H](C)[C@H]12.[K+] | 13 | 13 | 7 | 2.5 | 1 | 12 | 0.7 | 0.05 | 7
C[C@@H](O)[C@H]1C(=O)N2C(C(=O)O)=C(c3ccc(CN)cc3)[C@H](C)[C@H]12 | 6.5 (≈ 20.5 µM) | 2.5 (≈ 7.9 µM) | 2 (≈ 6.32 µM) | 3 (≈ 9.48 µM) | 0.4 (≈ 1.26 µM) | 1.6 (≈ 5.06 µM) | 0.07 | 0.13 (≈ 0.411 µM) | 1.7 (≈ 5.37 µM)
O=C(O)C1=C(c2cccnc2)CC2CC(=O)N12 (stereo not given) | 0.01 (≈ 0.0434 µM) | 0.02 (≈ 0.0869 µM) | 0.03 (≈ 0.13 µM) | 0.15 (≈ 0.652 µM) | 0.002 (≈ 0.00869 µM) | 0.01 (≈ 0.0434 µM) | 0.3 | 0.1 (≈ 0.434 µM) | 0.02 (≈ 0.0869 µM)
CC(O)[C@H]1C(=O)N2C(C(=O)O)=C(c3ccc(CN)cc3)C[C@H]12 (stereo not given in full) | 5.3 (≈ 17.5 µM) | 11 (≈ 36.4 µM) | 6.5 (≈ 21.5 µM) | 9.2 (≈ 30.4 µM) | 1.5 (≈ 4.96 µM) | 3.5 (≈ 11.6 µM) | – | 0.3 (≈ 0.992 µM) | 3.2 (≈ 10.6 µM)
C[C@@H](O)[C@H]1C(=O)N2C(C(=O)[O-])=C(c3ccccc3)C[C@H]12.[K+] | 10 | 4.6 | 10 | 5.7 | 0.5 | 2.5 | 0.2 | 0.03 | 1.4
C[C@@H](O)[C@H]1C(=O)N2C(C(=O)[O-])=C(c3ccc(CO)cc3)C[C@H]12.[K+] | 7 | 4 | 15 | 5 | 1 | 2 | 0.28 | 0.02 | 2.3
C[C@@H](O)[C@H]1C(=O)N2C(C(=O)[O-])=C(c3cccnc3)C[C@H]12.[K+] | 28 | 20 | 17 | 6 | 1.5 | 9 | 0.4 | 0.05 | 7

Further lines, results first:

MIC [1] [mg/L] | MIC [2] [mg/L] | MIC [3] [mg/L] | MIC [4] [mg/L] | MIC [5] [mg/L] | MIC [6] [mg/L] | Relative susceptibility [7] | MIC [8] [mg/L] | MIC [9] [mg/L] | Structure (SMILES)
2.3 | 1.7 | 8 | 7.5 | 0.4 | 2.8 | 0.2 | 0.06 | 0.7 | C[C@@H](O)[C@H]1C(=O)N2C(C(=O)[O-])=C(c3ccc(O)cc3)C[C@H]12.[K+]
0.01 (≈ 0.0436 µM) | 0.2 (≈ 0.872 µM) | 0.03 (≈ 0.131 µM) | 1 (≈ 4.36 µM) | 0.02 (≈ 0.0872 µM) | 0.1 (≈ 0.436 µM) | 0.35 | 0.03 (≈ 0.131 µM) | 0.04 (≈ 0.174 µM) | O=C(O)C1=C(c2ccccc2)CC2CC(=O)N12 (stereo not given)
2.5 (≈ 9.18 µM) | 1.4 (≈ 5.14 µM) | 7.5 (≈ 27.5 µM) | 5 (≈ 18.4 µM) | 0.04 (≈ 0.147 µM) | 0.3 (≈ 1.1 µM) | 1 | 5.8 (≈ 21.3 µM) | 1.3 (≈ 4.77 µM) | C[C@@H](O)[C@H]1C(=O)N2C(C(=O)O)=C(SCCN)C[C@H]12 [THIENAMYCIN]
3.2 (≈ 10.1 µM) | 3.5 (≈ 11 µM) | 2.5 (≈ 7.88 µM) | 2.8 (≈ 8.82 µM) | 0.5 (≈ 1.58 µM) | 1.5 (≈ 4.73 µM) | 0.16 | 0.08 (≈ 0.252 µM) | 2.8 (≈ 8.82 µM) | C[C@@H](O)[C@H]1C(=O)N2C(C(=O)O)=C(c3ccc(CN)nc3)[C@H](C)[C@H]12
– | – | – | – | – | – | 0.02 | – | – | C[C@H](O)[C@H]1C(=O)N2C(C(=O)O)=C(c3ccc(CN)cc3)C[C@H]12
5.3 (≈ 17.5 µM) | 5.7 (≈ 18.8 µM) | 3.2 (≈ 10.5 µM) | 8 (≈ 26.4 µM) | 1.9 (≈ 6.26 µM) | 3 (≈ 9.89 µM) | 0.1 | 0.2 (≈ 0.659 µM) | 3 (≈ 9.89 µM) | C[C@@H](O)[C@H]1C(=O)N2C(C(=O)O)=C(c3ccc(CN)nc3)C[C@H]12
1 | 0.3 | 3.5 | 2 | 0.2 | 0.5 | 0.25 | 0.02 | 0.3 | C[C@@H](O)[C@H]1C(=O)N2C(C(=O)[O-])=C(c3ccccc3)[C@H](C)[C@H]12.[K+]
22 | 5 | 2.5 | 0.15 | 0.15 | 3.5 | 0.1 | 0.03 | 2.5 | C[C@@H]1C(c2cccnc2)=C(C(=O)[O-])N2C(=O)[C@H]([C@@H](C)O)[C@@H]12.[K+]
1.2 | 1.1 | 5.3 | 1.4 | 0.2 | 0.9 | 0.22 | 0.02 | 0.7 | C[C@@H](O)[C@H]1C(=O)N2C(C(=O)[O-])=C(c3ccc(CO)cc3)[C@H](C)[C@H]12.[K+]
